What is called Kd is the constant that tells how readily two partners part at equilibrium. A low value points to a tighter complex.

“Also recorded” adds a separate entry of the source. Where no end group is shown, it is not given here.

From publication PMC7860060 (ACS Omega, 2021) come the findings set out here.

Data set [1] addresses T1, carbamylated fibrinogen (cFgn) (Bos taurus, UniProt P02672+P02676+P12799, DEL436-444).
T1 sequence (P02672 20-615): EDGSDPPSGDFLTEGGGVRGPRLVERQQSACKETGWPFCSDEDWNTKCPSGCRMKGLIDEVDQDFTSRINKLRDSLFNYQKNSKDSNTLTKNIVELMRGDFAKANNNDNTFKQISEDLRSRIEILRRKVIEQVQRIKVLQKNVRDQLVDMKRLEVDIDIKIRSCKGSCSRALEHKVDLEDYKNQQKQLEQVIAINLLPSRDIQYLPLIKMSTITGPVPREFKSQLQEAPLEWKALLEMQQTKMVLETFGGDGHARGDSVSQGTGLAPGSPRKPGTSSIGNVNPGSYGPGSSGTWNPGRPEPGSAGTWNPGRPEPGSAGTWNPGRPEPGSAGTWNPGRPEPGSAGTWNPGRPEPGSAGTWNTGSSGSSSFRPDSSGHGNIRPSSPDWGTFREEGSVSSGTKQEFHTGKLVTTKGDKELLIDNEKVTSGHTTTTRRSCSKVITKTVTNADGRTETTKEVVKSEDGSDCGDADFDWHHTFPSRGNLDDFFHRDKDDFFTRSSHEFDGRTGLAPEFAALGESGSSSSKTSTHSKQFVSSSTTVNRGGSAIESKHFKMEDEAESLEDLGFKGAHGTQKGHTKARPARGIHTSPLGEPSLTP
T1 sequence (P02676 1-468): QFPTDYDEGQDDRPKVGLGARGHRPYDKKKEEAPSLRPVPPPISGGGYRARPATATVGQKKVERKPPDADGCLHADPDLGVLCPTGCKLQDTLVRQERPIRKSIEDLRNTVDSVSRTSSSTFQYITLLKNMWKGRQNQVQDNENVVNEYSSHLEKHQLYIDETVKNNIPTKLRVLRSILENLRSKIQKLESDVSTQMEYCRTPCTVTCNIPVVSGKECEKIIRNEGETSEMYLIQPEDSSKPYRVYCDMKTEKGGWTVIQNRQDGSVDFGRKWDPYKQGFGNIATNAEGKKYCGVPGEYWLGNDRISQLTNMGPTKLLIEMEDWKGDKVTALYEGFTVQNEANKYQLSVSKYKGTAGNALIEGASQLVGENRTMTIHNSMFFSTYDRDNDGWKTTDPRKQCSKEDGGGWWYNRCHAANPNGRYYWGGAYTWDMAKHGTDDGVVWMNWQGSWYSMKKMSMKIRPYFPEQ
T1 sequence (P12799 25-435 limits assumed): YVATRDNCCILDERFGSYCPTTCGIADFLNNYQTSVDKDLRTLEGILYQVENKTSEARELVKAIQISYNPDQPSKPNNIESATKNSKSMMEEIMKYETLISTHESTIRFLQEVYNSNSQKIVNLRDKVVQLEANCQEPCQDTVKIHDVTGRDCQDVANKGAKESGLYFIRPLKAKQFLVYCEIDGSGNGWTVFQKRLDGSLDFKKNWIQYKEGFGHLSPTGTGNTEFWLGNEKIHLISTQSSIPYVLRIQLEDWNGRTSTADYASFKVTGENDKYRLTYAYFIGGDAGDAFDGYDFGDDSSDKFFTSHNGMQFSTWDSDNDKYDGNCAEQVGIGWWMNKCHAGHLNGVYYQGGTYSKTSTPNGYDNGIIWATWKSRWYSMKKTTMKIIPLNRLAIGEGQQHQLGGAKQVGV
In words: ITC titration of peptide into cFgn. The data set is classed as binding, bovine. Summed up:
(§1)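 Bovine plasma fibrinogen was used either native or carbamylated by stirring 0.008 mM protein with 0.1 M sodium cyanate in 0.1 M phosphate pH 7.4 at room temperature for 2 days. Cell held 4 μM protein; peptide titrant was 0.21 mM; both were in 0.1 M sodium phosphate pH 7.4. 50 injections 200 s apart, 150 rpm, 25 °C. Dilution heat subtracted, independent-model fit, repeated at least twice.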

The target of data set [2] is carbamylated HSA (cHSA-2) (Homo sapiens, UniProt P02768). In words: ITC titration of peptide into cHSA-2. It is filed as binding. Background: ITC needs no label: the signal is the heat of the interaction.
Data set [3] concerns the target carbamylated HSA (cHSA-1) (Homo sapiens, UniProt P02768). Nature of the data set: ITC titration of peptide into cHSA-1. The data set is classed as binding. As to conditions: pH 7.4.
For a further data set, the target named is native HSA (Homo sapiens, UniProt P02768). In words: ITC titration of peptide into native HSA. It is filed as binding. The note with it: 0.1 M sodium phosphate pH 7.4, 25 °C.
Another data set deals with native Fgn (fibrinogen). Nature of the data set: ITC titration of peptide into native Fgn. The data set is classed as binding, bovine. The note with it: peptide 0.21 mM into Fgn 4 μM, 0.1 M sodium phosphate pH 7.4, 25 °C. Put shortly: as §1
The target in the next data set is cHSA (Homo sapiens, UniProt P02768). Nature of the data set: ITC titration of peptide into cHSA of different levels of carbamylation. The data set is classed as binding.
In data set [4] the target is anti-Hcit (anti-carbamylation (homocitrulline) polyclonal antibody). Nature of the data set: ITC titration of peptide into anti-Hcit. The note with it: peptide into solution containing only anti-Hcit, 25 °C, 0.01 M PBS pH 7.4 containing 50% glycerol and 0.02% NaN3 (control test). It is filed as binding, rabbits.
Data set [5] has as its target carbamylated HSA (cHSA-3) (Homo sapiens, UniProt P02768). Nature of the data set: ITC titration of peptide into cHSA-3. The note with it: pH 7.4. The data set is classed as binding.
A short description of data set [6]: Water solubility of peptides. The note with it: peptide excluded from synthesis for ITC; 'would be' marginally soluble. It is filed as physicochemical.
For data set [7], the target named is Albumin from human serum (native HSA) (human, UniProt P02768 25-609). In words: ITC.
Data set [8] has as its target Anti-carbamylation (homocitrulline) polyclonal antibody (anti-Hcit) (rabbit). Nature of the data set: ITC.
Data set [9] concerns the target Carbamylated human serum albumin, Hcit% 2.7 (cHSA-2) (human) (UniProt P02768). In words: ITC.

Chain of cHSA (P02768 25-609): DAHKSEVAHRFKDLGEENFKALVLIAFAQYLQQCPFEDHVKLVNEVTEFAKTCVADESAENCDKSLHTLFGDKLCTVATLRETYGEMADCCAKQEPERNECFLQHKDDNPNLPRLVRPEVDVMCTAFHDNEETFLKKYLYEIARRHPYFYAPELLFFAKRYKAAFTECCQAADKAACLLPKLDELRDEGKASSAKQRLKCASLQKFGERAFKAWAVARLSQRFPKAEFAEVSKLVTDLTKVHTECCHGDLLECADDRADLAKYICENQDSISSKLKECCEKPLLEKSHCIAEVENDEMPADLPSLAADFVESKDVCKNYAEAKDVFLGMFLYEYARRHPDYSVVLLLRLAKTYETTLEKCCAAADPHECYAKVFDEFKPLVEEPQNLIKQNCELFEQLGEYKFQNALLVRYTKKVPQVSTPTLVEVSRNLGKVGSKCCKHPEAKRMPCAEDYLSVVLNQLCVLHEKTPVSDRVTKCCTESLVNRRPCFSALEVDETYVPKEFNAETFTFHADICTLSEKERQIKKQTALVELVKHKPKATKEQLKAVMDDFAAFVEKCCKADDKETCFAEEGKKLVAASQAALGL
Chain of native HSA (P02768 25-609): as above
Chain of Albumin from human serum (native HSA) (P02768 25-609): as above

As for GSAARTISPSLL [cH2-p1], the Kd in [1] was 84 µM; in data set [2] (pH 7.4), 97 µM; in [3], 120 µM; on cHSA, around 100 µM; in data set [4], 1000 µM; in [5] it was 99 µM. Further, the “binding thermodynamics (sign of heat), cFgn” value in [1] (ITC titration peaks, pH 7.4, 25 °C) was “endothermic”. The “binding to carbamylated versus native fibrinogen (ITC)” value in data set [1] (cFgn versus native Fgn) is on record as “binding specificity to carbamylated fibrinogen (cFgn); also recorded: found to bind cFgn over the native protein”. Besides, the “Kd to cHSA relative to Kd to native HSA” value in data set [2] (ITC, comparison with native HSA) is listed as “almost 1 order of magnitude lower than its Kd to native HSA”. In data set [2] (both ITC and ELISA results), the “binding affinity for cHSA versus HSA (ITC and ELISA)” value is reported as “consistently higher binding affinity for cHSA than HSA”. Further, the “binding to HSA in words (ITC)” value at native HSA is recorded as “too weak to produce an obvious titration curve”. Besides, in the data set with native Fgn (fibrinogen), the “binding to native Fgn (ITC)” value is on record as “not binding to native Fgn at all”. The “binding thermodynamics (sign of heat), HSA/cHSA” value on cHSA (ITC titration peaks, HSA/cHSA, pH 7.4, 25 °C) was “exothermic”. The “influence of extent of carbamylation on binding affinity” value on cHSA (ITC, cHSA-1, cHSA-2, cHSA-3) was “difference in surface charge did not seem to affect the binding affinity; also recorded: not found to be influenced by the extent of carbamylation”.
Regarding TPTIAIAQYNKW [cH2-p5], the “aqueous solubility (expected)” value in data set [6] is reported as “marginally soluble”.
Turning to WPARTSAPFTNS [cH2-p3], the “aqueous solubility (expected)” value in data set [6] is “marginally soluble”.

B1: cH2-p1 peptide (synthetic) (peptide)
peptide: GSAARTISPSLL
As to B1, the dissociation constant (Kd) in data set [7] and in [8] was 1000 µM throughout.

B2: cH2-p4 peptide (synthetic) (peptide)
peptide: AHPHSDKLVPPR
In the case of B2, in [9], the dissociation constant Kd amounted to 130 µM.

B3: cH2-p6 peptide (synthetic) (peptide)
peptide: TLGLRPVPVATT
B3 yielded a Kd in data set [9] of 200 µM.
